Screening results: PubChem BioAssay, several laboratories
TLR9-MyD88 inh: inhibitors of TLR9-MyD88 association in cells, primary screen, cell-based, CHO, BLA complementation, fluorescence. Toll-like receptor 9 (Homo sapiens) + Myeloid differentiation primary response protein …. CCF4 FRET ratio. inhibition, % at 4.98 µM. 340,000 compounds, 0.21% hits;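 active means inhibition above the mean over all tested compounds plus 3 SD, cut at about 21% in these data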;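 further: 0% = DMSO only wells and 100% = clavulanate BLA inhibitor control wells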
TLR4 MyD88 comp: inhibitors of TLR4-MyD88 association in cells, primary screen, cell-based, HeLa CL3-4, BLA complementation, FRET ratio. Toll-like receptor 4 (Homo sapiens) + Myeloid differentiation primary response protein …. 200,000 compounds, 0.18% hits. HeLa CL3-4 TLR4/MyD88 BLA complementation. inhibition, % at 8.4 µM; in the data active means inhibition above about 25%;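 further: 0% = vehicle and 100% = reference inhibitor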
NOD2-RIPK2 inh: NOD2-RIPK2 binding disruptors in cells, primary screen, fluorescence, CHO cells, BLA complementation; Receptor-interacting serine/threonine-protein kinase 2 (Homo sapiens), O43353; CCF4 ratio; inhibition, % at 4.98 µM; 360,000 compounds, 0.38% hits; AID 624267, 2012; in the data active means inhibition above about 21%;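 further: 0% = vehicle only and 100% = reference blocker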
UPR XBP1 act: activators of adaptive XBP1 UPR arm, primary screen, cell-based, CHO-XBP1 luciferase reporter, luminescence, uHTS; IRE1-XBP1 UPR activation; percent of tunicamycin response, DMSO as zero; activation, % at 20 µM; 330,000 compounds, 0.33% hits; AID 463104, 2010;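 active means versus positive control, 20 µM dose yields 30% or more activation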;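 further: 100% = tunicamycin at 10 µg/mL and 0% = DMSO only wells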
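Material: CHO cell line with stable XBP1 luciferase reporter; buffer or medium: F12 medium containing 10% fetal bovine serum; compound: single point, 20 µM final compound, 1% DMSO; incubation: 6 h treatment, 37 °C; measured by: glow luminescence from Steady-Glo reagent; evaluation: activation, % of tunicamycin; control set: tunicamycin high, DMSO low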
CHOP inh: inhibitors of CHOP promoter induction, primary screen, cell-based, unfolded protein response, luciferase reporter | inhibition, % at 10 µM | 220,000 compounds, 3.8% hits | CHO-K1 CHOP-promoter luciferase, tunicamycin-induced, 15-18 h;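 active means compounds that reduced the stress-induced luciferase reporter signal by more than about 70% of percent inhibition, limit read from the data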;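 further: 0% = tunicamycin plus vehicle and 100% = wells without tunicamycin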
CHOP UPR activ: activators of apoptotic CHOP UPR arm, primary screen, cell-based, CHO-CHOP luciferase reporter, luminescence, uHTS; UPR activation; percent of tunicamycin response over DMSO baseline; activation, % at 10 µM; 330,000 compounds, 0.34% hits; AID 449763, 2010;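 active means at 10 µM dose, activation of 40% or more, normalized to positive control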;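 further: 100% = tunicamycin at 10 µg/mL and 0% = DMSO alone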
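Test system: CHO CHOP reporter cells. Input: 500 CHO-CHOP cells per well. Medium: F12 with 10% FBS. Technique: luciferase luminescence. Measure: percent activation relative to tunicamycin control. Dosing: 10 µM compound, 0.5% DMSO. Timing: 16-18 h cell attachment, then 6 h compound exposure, 37 °C.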
An asterisk follows results filed as active; x = no result given. The entries come from a sample that favours hits as a whole.

SMILES	TLR9-MyD88 inh	TLR4 MyD88 comp	NOD2-RIPK2 inh	UPR XBP1 act	CHOP inh	CHOP UPR activ
CC1CC(C)CN(c2ccc(-n3cnnn3)cc2[N+](=O)[O-])C1 (stereo not given)	0	4	-12	0	74*	0
COc1ccc(NC(=S)NCCC2=CCCCC2)cc1OC	1	-11	-7	0	11	2
CC(=O)c1cccc(N=c2scc(-c3ccc(S(=O)(=O)N4CCOCC4)cc3)n2CCO)c1	-7	-6	0	-2	54	6
CCOC(=O)c1cc(C(=O)NN)c(C)nc1C	-2	3	-16	-1	-16	-3
Cc1cc(C)nc(-n2nc(C)cc2NC(=O)c2cccc(S(=O)(=O)N3CCCCC3)c2)n1	x	16	x	x	107*	x
Oc1nc(Nc2ccc(Cl)cc2Cl)sc1/C=C1\C=Nc2ccccc21	-3	5	-5	0	73*	0
Cc1ccc(OCc2nnc(SCC(=O)CC(=O)Nc3ccccc3)o2)cc1	8	-5	7	-3	73*	-2
O=C(NCc1cccnc1)c1csc([C@H]2C[C@H](O)[C@@H](CO)O2)n1	x	x	-4	x	x	x
O=C(Nc1cc(C(F)(F)F)ccc1N1CCOCC1)c1cccc(F)c1	-1	2	6	-2	76*	1
COCCCN1C(=O)C(CC(=O)NC2CCCCC2)CC(C(=O)N2CCCCCC2)=C1C (stereo not given)	x	x	-18	x	x	x
O=[N+]([O-])c1ccc(-c2ccc(/C=N/c3c(-c4ccco4)nc4ccccn34)o2)c(Cl)c1	x	-9	x	x	79*	x
CC(C)(C)NC(=S)Nc1ccc(Nc2ccccc2)cc1	-4	-2	-7	-3	73*	2
N#Cc1ncc(Cc2ccccc2)nc1C#N	-5	x	-10	2	x	60*
CC(C/C=N/NC(=O)COc1cc(Cl)ccc1Cl)c1ccccc1 (stereo not given)	8	4	4	-2	79*	1
O=C(NCc1ccc(F)cc1)C(=O)NCC1OCCN1S(=O)(=O)c1cc(F)ccc1F (stereo not given)	6	x	2	x	x	x
CCOC(=O)C(C)CC(C)C(=O)N1CCOCCOCCN(C(=O)C(C)CC(C)C(=O)OCC)CCOCC1 (stereo not given)	-5	8	-13	2	-1	0
NC(=O)c1nn(-c2ccccc2)nc1NC(=O)Cn1nnc(-c2ccccc2)n1	-10	-12	-5	0	72*	3
COc1ccc(CCNC(=O)COC(=O)C2=NNC(=O)CC2)cc1	-3	x	-5	x	x	x
Cc1c(C(=O)NCc2ccccc2C(F)(F)F)sc(=O)n1Cc1ccc2c(c1)OCO2	x	x	-6	x	x	x
O=[N+]([O-])c1ccc(NC(=S)N2CCN(c3ccc(F)cc3)CC2)cc1	1	8	-4	-2	84*	-3
COc1ccc(N/C=C\C(=O)c2ccc3ccccc3c2)cc1	1	x	2	0	x	6
O=C(CSc1nnc(CNc2ccc(F)cc2)o1)OC1CCCCC1	-2	2	2	0	10	2
O=C(CCS(=O)(=O)c1ccccc1)NCCS(=O)(=O)c1ccccc1	11	-2	-6	1	-10	1
COc1ccc2[nH]c3c(c2c1)CCN1C(=O)C(CC(=O)NCC24CC5CC(CC(C5)C2)C4)C[C@H](C(=O)N2CCOCC2)[C@@]31CCC1CCCC1 (stereo not given in full)	-10	x	4	6	x	24
Cc1ccc(OCC(=O)Nc2ccc(O)c(-c3nc4ccccc4o3)c2)cc1	-1	-2	-3	14	89*	3
COC(=O)c1cccc(Cn2cc([N+](=O)[O-])cn2)c1	x	-9	x	0	13	-2
CC(=O)Nc1sc(N/N=C\c2cccc(Cl)c2)nc1-c1cccs1	-2	5	-5	0	96*	3
